# Results from different studies.
# Lines come from different studies, so protocols differ.
# Target: Vascular endothelial growth factor receptor 2 (KDR, Homo sapiens, UniProt P35968)
Structure (SMILES),assay,setting,quantity,result
COc1ccc2oc(-c3ccc4nc(N)oc4c3)c/c(=N\c3ccccc3NC(=O)CCN)c2c1,binding,1 µM,remaining binding,103%
C#Cc1cnc(Nc2ccnc(CO)c2)nc1Nc1ccccc1S(C)(=O)=NC#N (stereo not shown),cell-free assay,1 µM,remaining signal,41%
N#Cc1ccc(NC(=O)Nc2ccccc2)cc1,"cell-free assay, competition with immobilised ligand",25 µM,remaining binding,96%
COc1ccc2[nH]c3c4[nH]c5ccc(OC)cc5c4c4c(c3c2c1)C(=O)NC4=O,"binding, competition with immobilised ligand",1 µM,remaining binding,59%
O=C(O)[C@H]1O[C@@H](Oc2cc(O)c3c(=O)cc(-c4ccc(O)c(O)c4)oc3c2)[C@H](O)[C@@H](O)[C@@H]1O,"enzyme activity, inhibitor, TR-FRET",40 µM,inhibition,83.9%
CC#CC(=O)N1CCC[C@H]1c1nc(-c2ccc(C(=O)Nc3ccccn3)cc2)c2c(N)nccn12,"enzyme activity, inhibitor",1 µM,inhibition,0%
Cc1ccc(NC(=O)c2ccnc(C(F)(F)F)c2)cc1-c1cc(OCCO)nc(N2CCOCC2)c1,"binding, competition with immobilised ligand",1 µM,remaining binding,85%
CCCCC(=O)Nc1ccc(-c2ccc3ncn(CCC)c(=O)c3c2)cn1,"binding, competition with immobilised ligand",0.5 µM,remaining binding,95%
C[C@@H]1O[C@@H](O[C@H]2[C@H](Oc3cc(O)c4c(=O)cc(-c5ccc(O)cc5)oc4c3)O[C@H](CO)[C@@H](O)[C@@H]2O)[C@H](O)[C@H](O)[C@H]1O,"enzyme activity, inhibitor, TR-FRET",40 µM,inhibition,8.3%
CO[C@@H]1[C@H](N(C)C(=O)c2ccccc2)C[C@H]2O[C@]1(C)n1c3ccccc3c3c4c(c5c6ccccc6n2c5c31)C(=O)NC4,"enzyme activity, inhibitor",1 µM,inhibition,67%
